# SUMO1 PPI mod: modulators of SUMO1 protein-protein interactions, primary screen, biochemical, uHTS. SUMO1 binding to a labelled peptide, TR-FRET, 1 h. 360,000 compounds, 0.33% hits. AID 602429, 2012. inhibition, % at 20 µM; in the data active means inhibition above about 37%
# Target sequence (P63165 whole entry, looked up): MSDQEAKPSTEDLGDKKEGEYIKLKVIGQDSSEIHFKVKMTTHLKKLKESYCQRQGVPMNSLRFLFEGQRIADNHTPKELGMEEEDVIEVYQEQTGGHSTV
# LMPTP inh: LMPTP phosphatase inhibitors, primary screen, biochemical, fluorescence intensity, uHTS | Low molecular weight phosphotyrosine protein phosphatase (Homo sapiens), P24666 | recombinant LMPTP-A, OMFP fluorogenic substrate | inhibition, % at 20 µM | 360,000 compounds, 0.22% hits | AID 651560, 2012;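 active means compounds that cut the enzyme signal by at least half of the control window in the single-dose screen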;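 further: plate controls were DMSO wells with enzyme plus substrate for no effect and substrate without enzyme for full effect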
# Target sequence (P24666 whole entry, looked up): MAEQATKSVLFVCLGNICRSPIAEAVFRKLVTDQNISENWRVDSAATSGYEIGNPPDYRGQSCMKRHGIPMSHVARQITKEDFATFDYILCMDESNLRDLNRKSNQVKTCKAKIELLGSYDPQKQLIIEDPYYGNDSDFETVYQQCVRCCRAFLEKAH
#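 material = LMPTP-A | quantity = 0.625 nM enzyme | reagent = OMFP substrate, 400 µM final | buffer or medium = Bis-Tris pH 6.0, DTT, detergent | detection = endpoint fluorescence intensity from OMFP dephosphorylation | dosing = single 20 µM dose | read-out basis = % inhibition relative to no-enzyme and uninhibited control wells | control set = no-enzyme and uninhibited controls | timing = 50 min at room temperature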
# STEP inh: STEP phosphatase inhibitors, primary screen, biochemical, fluorescence intensity, uHTS | Tyrosine-protein phosphatase non-receptor type 5 (Homo sapiens), P54829 | recombinant STEP, OMFP fluorogenic substrate | inhibition, % at 20 µM | 360,000 compounds, 0.25% hits | AID 588621, 2011;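 active means inhibition at 20 µM, scaled per plate between control wells, above about 37%, limit read from the data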;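 further: 0% = DMSO with enzyme and substrate and 100% = substrate only without enzyme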
#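 Assay system: isolated STEP enzyme. Buffer or medium: pH 6.0 Bis-Tris with DTT and Tween 20. Also added: fluorogenic phosphatase substrate OMFP at 25 µM final. Dosing: 20 µM, 1% DMSO. Timing: 20 min reaction, room temperature, in the dark. Measured by: fluorescence intensity, excitation 480 nm, emission 540 nm. Evaluation: normalized % inhibition.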
# DNMT1 inh: human DNMT1 methyltransferase inhibitors, primary screen, biochemical, molecular beacon, fluorescence, HinP1I cleavage, uHTS; 360,000 compounds, 0.83% hits; AID 588458, 2011; DNA (cytosine-5)-methyltransferase 1 (Homo sapiens), P26358; inhibition (reported as % activation of signal), % at 10 µM; in the data active means inhibition above about 50%
# Scp1 inh: Scp-1 phosphatase inhibitors, primary screen, biochemical, colorimetric, uHTS. Carboxy-terminal domain RNA polymerase II polypeptide A small phosphatase 1 (Homo …. Recombinant Scp1, phosphopeptide, malachite green phosphate absorbance. inhibition, % at 20 µM. 340,000 compounds, 0.88% hits. AID 493091, 2011;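 active means inhibition above about 50% at 20 µM, limit read from the data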;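 further: plate controls were DMSO wells with enzyme for no effect and wells lacking enzyme for full effect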
# Target sequence (Q9GZU7 76-261 limits assumed): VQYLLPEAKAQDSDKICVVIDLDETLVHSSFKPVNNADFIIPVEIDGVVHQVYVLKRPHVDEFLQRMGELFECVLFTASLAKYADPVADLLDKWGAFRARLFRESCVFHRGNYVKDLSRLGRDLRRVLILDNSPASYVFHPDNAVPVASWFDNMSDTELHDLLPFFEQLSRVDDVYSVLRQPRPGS
#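 Test system: SCP-1 catalytic domain; Buffer or medium: Acidic Tris acetate buffer with magnesium and detergent; Also added: Phosphorylated 17-residue peptide substrate; Compound: single 20 µM dose, 1% DMSO; Schedule: enzyme reaction 45 min at room temperature, colour 5 min, stabilisation 30 min; Signal: Phosphate-binding colour reagent, absorbance read at 630 nm.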
# GRK2 inh: compounds blocking aptamer binding on GRK2 – biochemical, human GRK2, bead flow cytometry, HTS, primary screen. Beta-adrenergic receptor kinase 1 (Homo sapiens), P25098. FAM-aptamer displacement from GRK2. inhibition of aptamer binding, % at 10 µM. 330,000 compounds, 0.59% hits. AID 488847, 2010;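 active means inhibition of aptamer binding above 40%, roughly 3 SD of noise, on plates passing a quality check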;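 further: median bead fluorescence of bound FAM aptamer so fluorescent compounds give negative values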
# DNMT1 interf DR: spectral interference with molecular beacon fluorescence, dose response, artefact control for DNMT1 inhibitor project, biochemical, fluorescent molecular beacon. shares compounds with DNMT1 inh. spectral interference counter-screen. IC50, µM. 200 tested, under 10 active. AID 602382, 2012; call rule not given here
# DNMT1 confirm: DNMT1 methyltransferase inhibitor retest, confirmation, biochemical, molecular beacon, fluorescence, single concentration | shares compounds with DNMT1 inh | DNMT1 molecular beacon HinP1I cleavage | inhibition, % at 10 µM | 2,300 compounds, 8% hits | AID 602385, 2012;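 active means average inhibition of at least 30% in the single-concentration confirmation test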
# Beacon interf: shows spectral interference in the DNMT1 beacon assay. 2,300 compounds, 1% hits. DNMT1 molecular beacon spectral interference counterscreen, fluorescence 485/520. activation (fluorescence interference), % at 10 µM. AID 602387. shares compounds with DNMT1 inh;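 active means activation of at least 30% at 10 µM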;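 further: DNMT1 catalytic domain with a HinP1I cleavage step and a FAM/dabcyl DNA beacon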
# An asterisk follows results filed as active; . = not tested or not shown. Most compounds without a hit are left out; they make up all but 2.2% or so of the library.
SMILES,SUMO1 PPI mod,LMPTP inh,STEP inh,DNMT1 inh,Scp1 inh,GRK2 inh,DNMT1 confirm,Beacon interf,others
O=C1C2CC=C(Cl)CC2C(=O)N1CCCCCCN1C(=O)C2CC=C(Cl)CC2C1=O (stereo not drawn),23.7,4.4,5.4,61.4*,71.0*,0.0,10.2,0.5,
Cc1ccc(NCC(=O)N/N=C\c2cccc(O)c2)cc1,1.3,-0.1,-3.8,57.8*,-3.4,1.0,-0.4,4.1,
O=C(CN1C(=O)/C(=C/c2ccc(Cl)cc2)SC1=S)NC1C=CS(=O)(=O)C1 (stereo not drawn),-13.1,7.0,0.6,65.5*,4.5,0.0,5.8,2.5,
CCCn1c(SCc2nc3sc(C)c(C)c3c(=O)[nH]2)nc2ccccc2c1=O,1.1,-0.2,4.2,53.9*,-7.3,3.0,-0.3,-4.0,
Cc1cc2nc3c(=O)n(C4CCCCC4)c(=O)[nH]c3nc2cc1N,-10.6,-5.4,-106.4,57.9*,-8.9,.,63.7*,34.3*,
O=C(CSc1ncccc1-c1nc2ccccc2[nH]1)Nc1ccc2c(c1)OCCO2,1.7,0.3,-2.6,-6.8,-2.1,0.0,.,.,
O=S(=O)(c1ccc(NC(=S)N2CCCCC2CO)cc1)N1CCOCC1 (stereo not drawn),-0.3,-1.1,-0.8,60.2*,.,.,-0.6,-4.1,
NS(=O)(=O)c1ccc(N=Nc2ccc(=O)[nH]c2O)cc1,21.7,15.9,85.1*,100.1*,85.9*,0.0,30.0,-1.2,DNMT1 interf DR=>99
COCCn1c(N)c(N(Cc2ccccc2)C(=O)C(C)Oc2ccc(Br)cc2)c(=O)[nH]c1=O (stereo not drawn),-2.4,-1.3,0.3,11.5,.,.,.,.,
O=C(O)c1ccc(NS(=O)(=O)c2ccc3c(c2)C2C=CCC2C(c2ccccc2F)N3)cc1 (stereo not drawn),35.2,2.6,-2.2,62.0*,-4.5,.,29.2,1.1,DNMT1 interf DR=>99
NC(=O)C1CCN(C(=O)CSc2nc(O)cc(=O)[nH]2)CC1,-3.8,2.0,-0.6,1.1,-12.1,3.0,.,.,
COCCNC(=O)C1CCCN(C(=O)c2nc3ccccc3s2)CC1 (stereo not drawn),-0.6,-0.2,-0.2,-0.1,.,.,.,.,
CCOC(=O)c1c(C)[nH]c(C(=O)OC(C)C(=O)Nc2ccc(C)cc2)c1C (stereo not drawn),2.9,1.4,-1.8,74.2*,.,.,-2.1,-2.5,
CC(C)c1cn(CC[C@@H]2CC[C@@H](NC(=O)C3CCCCC3)[C@@H](CO)O2)nn1,-0.2,-0.4,.,.,.,.,.,.,
Cc1nn(-c2ccccc2)c(C)c1/C=N/n1c(-c2ccc(Cl)cc2)n[nH]c1=S,-2.4,2.1,4.1,57.4*,-2.7,0.0,1.4,1.6,
CCCCCn1c(=NC(C)=O)c(C#N)cc2c(=O)n3ccccc3nc21,-12.3,17.6,0.2,78.3*,2.2,3.0,2.1,1.9,
CCc1nc2c(OCCOc3ccc(F)cc3)cccn2c1N(C=O)Cc1ccccc1,0.4,1.1,-0.7,-4.5,.,.,.,.,
O=C(Nc1ccc(F)cc1)C(CCc1ccccc1)N1CCN(c2ccncc2)CC1 (stereo not drawn),-16.2,1.3,.,.,.,.,.,.,
COCC(=O)OCC(=O)N1N=C(c2ccc(Cl)cc2)CC1c1ccco1 (stereo not drawn),-8.2,-1.3,-2.6,4.2,-3.9,1.0,.,.,
Cc1ccc(-c2[nH]ncc2/C=N/n2c(COc3ccccc3)nc3ccccc3c2=O)cc1,-0.6,1.3,-1.4,66.7*,-8.0,1.0,3.1,5.4,
COCCCn1c(C(=O)Nc2ccc3c(c2)OCO3)cc2c(=O)n3cccc(C)c3nc21,31.3,16.5,6.4,83.0*,.,.,1.1,-8.0,
CCc1cccc(CC)c1-n1c(SCC(=O)c2c(N)n(C)c(=O)n(C)c2=O)nnc1-c1cccnc1,2.7,0.5,3.3,59.5*,-2.4,0.0,0.3,-3.2,
CC1(C)C(=O)Nc2ccccc2N1C(=O)COc1cccnc1[N+](=O)[O-],-9.3,-0.8,1.7,57.9*,16.4,8.0,4.8,1.6,
COc1ccc(Cc2c(C)nc(N)nc2Cl)cc1,1.2,2.0,-0.3,3.0,5.8,0.0,.,.,
O=S(=O)(NCc1ccccc1)c1cccc2nsnc12,-28.7,0.9,-0.9,85.3*,9.0,1.0,1.0,2.4,
SMILES,SUMO1 PPI mod,LMPTP inh,STEP inh,DNMT1 inh,Scp1 inh,GRK2 inh,DNMT1 confirm,Beacon interf,others
CCCCN(C=O)c1c(CC)nc2c(OCc3ccc(C(F)(F)F)cc3)cccn12,-3.4,1.6,1.8,-5.5,.,.,.,.,
COc1cc(C(=O)N2CCCCC2c2cc(C(=O)Nc3ccccc3Cl)no2)cc(OC)c1C (stereo not drawn),5.3,4.3,1.7,-8.9,.,.,.,.,
Cc1ccc(NC(=O)CN2C(=O)S/C(=C/c3ccc(-c4cc(C(=O)O)ccc4C)o3)C2=O)cc1C,25.9,23.5,9.7,111.0*,72.5*,10.0,117.6*,-0.3,DNMT1 interf DR=>99
CCc1cc(C(=O)Nc2cc(S(=O)(=O)N3CCCCC3)ccc2N2CCN(C)CC2)sc1C,-2.9,-0.4,1.4,-9.2,.,.,.,.,
O=C(Nc1ccc2oc(-c3ccc(F)cc3)nc2c1)c1ccccc1F,-0.2,-0.5,-2.2,4.8,-12.2,2.0,.,.,
COc1ccc(N(CC(=O)NCCSCc2ccco2)S(=O)(=O)c2ccccc2)cc1,-0.4,0.5,0.9,76.4*,-13.2,1.0,4.0,4.8,
CCc1nc2ccc(C(=O)N3CCN(C(=O)c4ccco4)CC3)cn2c1N(CC)Cc1cccc(Br)c1,-3.0,-2.4,0.6,2.9,.,.,.,.,
CCOC(=O)[C@]12CCCC=C1N(Cc1ccco1)C(=O)[C@H](CC(=O)NCC13CC4CC(CC(C4)C1)C3)C2,4.4,1.6,.,.,.,.,.,.,
CCCn1c2c(c(=N)c3c1CCC3)CCC2,-0.2,-1.2,-0.3,1.5,11.2,3.0,.,.,
CCc1ccc(NC(=O)Cn2c(=O)c3cccn3c3ccccc32)cc1,-0.7,1.0,3.1,54.8*,-6.5,0.0,4.5,0.9,
